Measurements published in article PMC4027032 (Journal of the American Chemical Society, 2011).

Key:
papain = target: T1, papain (Carica papaya, UniProt P00784); test: Papain inhibition, chromogenic substrate BAPNA; assay type: biochemical; settings: inhibitor 1 alone; papain 650 nM, phosphate buffer pH 6.5, 11% DMSO
T1 sequence (P00784 134-345): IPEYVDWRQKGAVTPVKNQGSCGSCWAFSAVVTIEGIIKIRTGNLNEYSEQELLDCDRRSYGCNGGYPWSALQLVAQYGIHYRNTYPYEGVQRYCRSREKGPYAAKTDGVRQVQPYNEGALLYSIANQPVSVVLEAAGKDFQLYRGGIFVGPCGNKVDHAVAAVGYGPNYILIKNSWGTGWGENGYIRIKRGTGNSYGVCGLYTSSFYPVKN

[1] = target: human cathepsin B in hBMSC lysates (Homo sapiens, UniProt P07858); test: Cathepsin B activity in hBMSC lysates, Z-Arg-Arg-AMC; assay type: biochemical; settings: 1 alone; hBMSC lysate
How it was run: (§1)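 Cathepsin B activity was measured in DU145 or hBMSC cell lysates with fluorogenic Z-Arg-Arg-AMC at 100 μM, run in the dark or after the test compound was irradiated for 10 min with a 250 W tungsten halogen lamp (>395 nm, H2O filter). Activity was plotted against log[inhibitor] and fit to a sigmoidal curve to give IC50, with 100% set by the no-inhibitor control.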

human cathepsin K = target: T2, human cathepsin K (Homo sapiens, UniProt P43235); test: Cathepsin K inhibition, fluorogenic substrate Z-Gly-Pro-Arg-AMC; assay type: biochemical; settings: 1 alone; acetate buffer pH 5.5, cat K 20 nM, 1% DMSO
T2 sequence (P43235 115-329): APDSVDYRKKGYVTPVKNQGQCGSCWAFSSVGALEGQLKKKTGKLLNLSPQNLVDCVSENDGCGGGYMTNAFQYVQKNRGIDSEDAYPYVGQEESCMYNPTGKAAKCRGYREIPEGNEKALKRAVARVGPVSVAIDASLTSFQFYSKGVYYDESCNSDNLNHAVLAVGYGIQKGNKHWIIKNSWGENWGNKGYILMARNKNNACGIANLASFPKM
How it was run: (§2)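 Human cathepsin K or L at 20 nM in 0.4 M acetate buffer (pH 5.5, 4 mM EDTA, 8 mM DTT, final 1% DMSO). Substrates at 100 μM were Z-Gly-Pro-Arg-AMC for K and Z-Phe-Arg-AMC for L. Reactions were run in the dark or after 10 min irradiation (250 W tungsten halogen lamp, >395 nm, H2O filter). IC50 came from a sigmoidal fit versus log[inhibitor], with 100% set by the no-inhibitor control.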

human cathepsin B = human cathepsin B (Homo sapiens, UniProt P07858); test: Cathepsin B inhibition, fluorogenic substrate Z-Arg-Arg-AMC; assay type: biochemical; settings: 1 alone; acetate buffer pH 6.0, cat B 8 nM, 1% DMSO
How it was run: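 Human cathepsin B at 8 nM in 0.4 M acetate buffer (pH 6.0, 4 mM EDTA, 8 mM DTT, final 1% DMSO), with Z-Arg-Arg-AMC at 100 μM. Reactions were run in the dark or after 10 min irradiation of the test compound (250 W tungsten halogen lamp, >395 nm, H2O filter). IC50 came from a sigmoidal fit of activity versus log[inhibitor], with 100% set by the no-inhibitor control.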

[2] = target: human cathepsin B in DU145 lysates (Homo sapiens, UniProt P07858); test: Cathepsin B activity in DU145 cell lysates, Z-Arg-Arg-AMC; assay type: biochemical; settings: 1 alone; DU145 lysate
How it was run: as §1

human cathepsin L = human cathepsin L (Homo sapiens, UniProt P07711); test: Cathepsin L inhibition, fluorogenic substrate Z-Phe-Arg-AMC; assay type: biochemical; settings: 1 alone; acetate buffer pH 5.5, cat L 20 nM, 1% DMSO
Sequence of human cathepsin L (P07711 114-333): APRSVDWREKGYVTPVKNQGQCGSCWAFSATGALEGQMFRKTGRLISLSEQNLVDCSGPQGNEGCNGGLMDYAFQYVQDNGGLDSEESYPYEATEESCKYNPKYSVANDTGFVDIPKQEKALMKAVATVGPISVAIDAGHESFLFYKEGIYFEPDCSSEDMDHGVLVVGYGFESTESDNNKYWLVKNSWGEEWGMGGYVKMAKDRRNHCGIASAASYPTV
How it was run: as §2

[3] = λirr = 400 nm; cited from earlier work

Compound | IC50 (papain) | IC50 [1] | IC50 (human cathepsin K) | IC50 (human cathepsin B) | IC50 [2] | IC50 (human cathepsin L) | overall photoaquation quantum yield ΦR→P [3]
CC(=O)N[C@@H](Cc1ccccc1)C(=O)NCC#N [compound 1, Ac-Phe-NHCH2CN, reference compound] | 0.638 µM | 183 µM | 12 µM | 133 µM | 182 µM | 72 µM | –
CC#N.CC#N.[Cl-].[Cl-].[Ru+2].c1ccc(-c2ccccn2)nc1.c1ccc(-c2ccccn2)nc1 [cis-[Ru(bpy)2(MeCN)2]Cl2] | – | – | – | – | – | – | 0.21
